Data reported in ChEMBL document CHEMBL3112393, “Structure-based design, synthesis and biological evaluation of diphenylmethylamine derivatives as novel Akt1 inhibitors” (Eur J Med Chem, 2014).
Activity calls are given as the source filed them. No cut-off for these calls is given here.

Experiments:
[1] = tested on: HCT-116; experiment: Antiproliferative activity against human HCT116 cells after 72 hrs by MTT assay; type: functional, cell-based; settings: HCT-116, 72 h
Method in brief: (§1)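 MTT assay: cells seeded at 4000 per well, attached overnight, exposed to compound over 1.0–100.0 range for 72 h. MTT then added, 4 h more at 37 °C. Formazan dissolved in DMSO, absorbance at 570 nm. Triplicate wells in three independent experiments. IC50 from dose-effect analysis.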

[2] = tested on: HL-60; experiment: Antiproliferative activity against human HL60 cells after 72 hrs by MTT assay; type: functional, cell-based; settings: HL-60, 72 h; method in brief: as §1
[3] = tested on: OVCAR-8; experiment: Antiproliferative activity against human OVCAR8 cells after 72 hrs by MTT assay; type: functional, cell-based; settings: OVCAR-8, 72 h; method in brief: as §1
[4] = molecular target: T1, RAC-alpha serine/threonine-protein kinase (Homo sapiens, UniProt P31749); experiment: Inhibition of Akt1 (unknown origin) using ATP/eNOS as substrate preincubated for 5 mins followed by substrate addition measured after 30 mins by fluorescence polarization assay
T1 sequence (P31749 whole entry): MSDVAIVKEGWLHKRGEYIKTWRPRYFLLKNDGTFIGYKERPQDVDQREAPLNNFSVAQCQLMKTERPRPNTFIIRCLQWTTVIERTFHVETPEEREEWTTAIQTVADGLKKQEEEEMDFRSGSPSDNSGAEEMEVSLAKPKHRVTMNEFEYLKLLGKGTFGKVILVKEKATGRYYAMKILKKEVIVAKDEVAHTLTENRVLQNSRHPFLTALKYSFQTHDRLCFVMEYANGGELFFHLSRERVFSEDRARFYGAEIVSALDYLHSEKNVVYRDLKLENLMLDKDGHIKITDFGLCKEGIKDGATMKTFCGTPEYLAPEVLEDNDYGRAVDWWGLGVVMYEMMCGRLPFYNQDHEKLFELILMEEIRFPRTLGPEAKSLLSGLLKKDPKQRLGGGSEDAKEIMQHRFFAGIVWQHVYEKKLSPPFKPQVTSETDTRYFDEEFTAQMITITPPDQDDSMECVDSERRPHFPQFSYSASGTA

[5] = molecular target: T1, RAC-alpha serine/threonine-protein kinase; experiment: Inhibition of Akt1 in human OVCAR8 cells assessed as effect on total GSK3beta level at 1 uM by Western blotting analysis; type: cell-based; settings: OVCAR-8
Method in brief: (§2)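 OVCAR-8 cells treated, washed with ice-cold PBS, lysed in buffer with NaF, β-glycerophosphate and PMSF. Lysate cleared at 13,000 rpm for 30 min at 4 °C, protein measured by Bradford. 40–80 of lysate protein run on SDS-PAGE and transferred to nitrocellulose. Blots probed with primary antibodies, then HRP secondaries, detected by ECL.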

[6] = molecular target: Tyrosine-protein kinase JAK2 (Homo sapiens) (UniProt O60674); experiment: Inhibition of JAK2 (unknown origin) at 0.8 ug/ml
Tyrosine-protein kinase JAK2 (Homo sapiens), sequence (O60674 whole entry): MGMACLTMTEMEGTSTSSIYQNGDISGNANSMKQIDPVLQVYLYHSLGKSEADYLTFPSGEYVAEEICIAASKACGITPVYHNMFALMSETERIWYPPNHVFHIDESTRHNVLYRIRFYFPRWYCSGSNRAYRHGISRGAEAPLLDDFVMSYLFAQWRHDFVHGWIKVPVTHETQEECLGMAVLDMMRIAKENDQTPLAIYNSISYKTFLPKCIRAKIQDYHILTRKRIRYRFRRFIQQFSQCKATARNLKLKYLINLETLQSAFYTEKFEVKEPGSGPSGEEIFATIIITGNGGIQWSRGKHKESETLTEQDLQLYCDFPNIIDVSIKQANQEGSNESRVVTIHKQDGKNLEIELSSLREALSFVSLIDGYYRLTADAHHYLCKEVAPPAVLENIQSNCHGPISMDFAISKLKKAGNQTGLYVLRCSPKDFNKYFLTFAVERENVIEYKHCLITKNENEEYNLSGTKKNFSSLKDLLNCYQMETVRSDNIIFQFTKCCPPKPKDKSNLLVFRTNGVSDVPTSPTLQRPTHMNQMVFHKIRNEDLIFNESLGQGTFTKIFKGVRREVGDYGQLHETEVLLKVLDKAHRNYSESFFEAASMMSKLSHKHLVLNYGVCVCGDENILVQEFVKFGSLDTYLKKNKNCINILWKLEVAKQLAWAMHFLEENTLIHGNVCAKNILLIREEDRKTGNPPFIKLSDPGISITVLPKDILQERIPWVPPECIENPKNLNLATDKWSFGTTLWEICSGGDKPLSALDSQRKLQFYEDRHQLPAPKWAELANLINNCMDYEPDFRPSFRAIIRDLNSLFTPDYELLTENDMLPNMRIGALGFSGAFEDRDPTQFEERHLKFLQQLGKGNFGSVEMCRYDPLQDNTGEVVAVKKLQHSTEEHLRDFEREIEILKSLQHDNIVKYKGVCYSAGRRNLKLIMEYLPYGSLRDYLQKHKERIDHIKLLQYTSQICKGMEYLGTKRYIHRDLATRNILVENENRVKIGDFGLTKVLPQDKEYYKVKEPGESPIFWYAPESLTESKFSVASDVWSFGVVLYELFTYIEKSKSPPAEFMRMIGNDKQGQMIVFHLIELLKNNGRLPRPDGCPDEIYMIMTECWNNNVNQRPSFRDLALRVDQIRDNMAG

[7] = molecular target: Tyrosine-protein kinase SYK (Homo sapiens) (UniProt P43405); experiment: Inhibition of SYK (unknown origin) at 0.8 ug/ml
[8] = molecular target: Glycogen synthase kinase-3 beta (Homo sapiens) (UniProt P49841); experiment: Inhibition of GSK3beta (unknown origin) at 0.8 ug/ml
Glycogen synthase kinase-3 beta (Homo sapiens), sequence (P49841 whole entry, looked up): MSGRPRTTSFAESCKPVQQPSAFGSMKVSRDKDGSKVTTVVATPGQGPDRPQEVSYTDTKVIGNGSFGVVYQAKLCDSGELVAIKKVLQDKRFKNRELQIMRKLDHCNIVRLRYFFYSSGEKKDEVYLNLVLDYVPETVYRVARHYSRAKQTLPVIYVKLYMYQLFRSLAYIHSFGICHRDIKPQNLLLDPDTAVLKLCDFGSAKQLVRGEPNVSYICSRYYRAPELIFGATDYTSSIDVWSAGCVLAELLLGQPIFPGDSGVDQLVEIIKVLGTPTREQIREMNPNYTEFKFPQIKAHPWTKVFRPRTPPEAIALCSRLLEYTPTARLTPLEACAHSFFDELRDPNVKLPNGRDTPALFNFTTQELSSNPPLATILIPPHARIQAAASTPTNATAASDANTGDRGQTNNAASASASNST

[9] = molecular target: T2, Inhibitor of nuclear factor kappa-B kinase subunit beta (Homo sapiens) (UniProt O14920); experiment: Inhibition of IKKbeta (unknown origin) at 0.8 ug/ml
T2 sequence (whole entry): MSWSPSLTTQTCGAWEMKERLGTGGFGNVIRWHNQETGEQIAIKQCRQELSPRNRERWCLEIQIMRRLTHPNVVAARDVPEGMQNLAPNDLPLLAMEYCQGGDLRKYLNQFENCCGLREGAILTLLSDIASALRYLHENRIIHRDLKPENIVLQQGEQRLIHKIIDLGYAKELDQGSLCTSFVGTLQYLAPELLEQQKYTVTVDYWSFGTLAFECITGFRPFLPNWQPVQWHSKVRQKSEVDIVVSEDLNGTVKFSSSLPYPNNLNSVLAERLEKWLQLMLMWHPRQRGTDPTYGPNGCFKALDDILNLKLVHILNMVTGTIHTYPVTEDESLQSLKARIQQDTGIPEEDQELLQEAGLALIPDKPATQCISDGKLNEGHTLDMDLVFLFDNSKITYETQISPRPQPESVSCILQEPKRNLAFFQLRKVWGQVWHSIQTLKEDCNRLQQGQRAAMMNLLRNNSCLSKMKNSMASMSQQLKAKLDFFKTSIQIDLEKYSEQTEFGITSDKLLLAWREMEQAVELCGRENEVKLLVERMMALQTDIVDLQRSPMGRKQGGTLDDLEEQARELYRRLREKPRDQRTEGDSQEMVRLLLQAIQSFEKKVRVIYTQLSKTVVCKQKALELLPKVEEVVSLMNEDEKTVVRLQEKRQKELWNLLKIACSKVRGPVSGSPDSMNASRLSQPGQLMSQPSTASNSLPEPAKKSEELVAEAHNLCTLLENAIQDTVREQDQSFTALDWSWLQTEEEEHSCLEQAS

[10] = organism: Homo sapiens; experiment: Inhibition of Drak (unknown origin) at 0.8 ug/ml
[11] = molecular target: T3, Serine/threonine-protein kinase B-raf (Homo sapiens, UniProt P15056); experiment: Inhibition of BRAF1 (unknown origin)
T3 sequence (P15056 whole entry): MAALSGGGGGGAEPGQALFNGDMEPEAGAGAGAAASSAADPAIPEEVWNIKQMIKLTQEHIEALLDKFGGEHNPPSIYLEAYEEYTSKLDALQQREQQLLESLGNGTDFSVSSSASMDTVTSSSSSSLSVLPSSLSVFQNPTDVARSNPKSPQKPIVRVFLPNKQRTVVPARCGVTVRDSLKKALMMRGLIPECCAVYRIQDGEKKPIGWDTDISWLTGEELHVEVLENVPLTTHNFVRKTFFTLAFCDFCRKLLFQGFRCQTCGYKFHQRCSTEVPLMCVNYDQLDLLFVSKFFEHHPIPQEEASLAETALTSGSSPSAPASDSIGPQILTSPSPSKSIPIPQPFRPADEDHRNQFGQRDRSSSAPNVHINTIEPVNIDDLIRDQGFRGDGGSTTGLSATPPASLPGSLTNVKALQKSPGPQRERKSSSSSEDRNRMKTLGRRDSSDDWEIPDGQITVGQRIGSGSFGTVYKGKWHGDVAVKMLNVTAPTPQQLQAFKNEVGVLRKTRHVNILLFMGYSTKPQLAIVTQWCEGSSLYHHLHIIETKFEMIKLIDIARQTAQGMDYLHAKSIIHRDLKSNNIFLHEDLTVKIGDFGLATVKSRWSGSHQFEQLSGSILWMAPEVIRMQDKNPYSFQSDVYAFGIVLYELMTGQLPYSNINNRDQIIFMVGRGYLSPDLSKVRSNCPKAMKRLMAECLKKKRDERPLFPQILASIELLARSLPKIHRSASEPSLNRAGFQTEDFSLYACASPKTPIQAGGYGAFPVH

[12] = molecular target: T4, Aurora kinase A (Homo sapiens) (UniProt O14965); experiment: Inhibition of Aurora A (unknown origin) at 0.8 ug/ml
T4 sequence (whole entry): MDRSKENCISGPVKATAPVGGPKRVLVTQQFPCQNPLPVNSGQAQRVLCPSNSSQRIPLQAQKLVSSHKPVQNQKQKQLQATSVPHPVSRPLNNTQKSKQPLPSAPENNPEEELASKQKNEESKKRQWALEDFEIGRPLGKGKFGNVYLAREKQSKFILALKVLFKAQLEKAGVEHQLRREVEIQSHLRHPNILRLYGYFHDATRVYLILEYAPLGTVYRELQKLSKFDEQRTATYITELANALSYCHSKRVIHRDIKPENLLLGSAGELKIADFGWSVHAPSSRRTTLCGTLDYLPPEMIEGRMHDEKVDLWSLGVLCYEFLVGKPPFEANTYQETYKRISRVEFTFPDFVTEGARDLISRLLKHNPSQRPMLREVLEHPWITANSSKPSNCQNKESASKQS

[13] = molecular target: T1, RAC-alpha serine/threonine-protein kinase; experiment: Inhibition of Akt1 in human OVCAR8 cells assessed as GSK3beta phosphorylation at 1 uM by Western blotting analysis; type: cell-based; settings: OVCAR-8; method in brief: as §2
[14] = molecular target: T1, RAC-alpha serine/threonine-protein kinase; experiment: Inhibition of Akt1-mediated phosphorylation at Ser473 in human OVCAR8 cells at 1 uM by Western blotting analysis; type: cell-based; settings: OVCAR-8; method in brief: as §2
[15] = tested on: OVCAR-8; experiment: Induction of apoptosis in human OVCAR8 cells assessed as accumulation at sub-G1 phase at 20 uM after 48 hrs by annexin V-FITC/propidium iodide staining-based FACS flow cytometric analysis (reference value: 1.2%); type: functional
Method in brief: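 OVCAR-8 cells (5 × 10⁴ cells/ml, 5 ml) grown in 25 cm² flasks, treated with vehicle or compound for 48 h. Cells harvested, washed twice with ice-cold PBS, stained with annexin V-FITC/propidium iodide, analysed by flow cytometry.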

[16] = molecular target: T1, RAC-alpha serine/threonine-protein kinase; experiment: Inhibition of Akt1 (unknown origin) using ATP/eNOS as substrate at 10 uM preincubated for 5 mins followed by substrate addition measured after 30 mins by fluorescence polarization assay
Method in brief: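 Competitive fluorescence polarization kinase assay. 4 ng Akt1 in 2.5× kinase buffer (62.5 mM Tris-HCl pH 7.5, 25 mM MgCl₂, 12.5 mM β-glycerophosphate, 0.25 mM Na₃VO₄, 5 mM DTT) preincubated with DMSO vehicle or compound for 5 min at room temperature. ATP/eNOS substrate cocktail then added. Reaction stopped with 50 mM EDTA (pH 8.0), activity read per kit instructions. Single-point inhibition measured at 10.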

[17] = Inhibition of Drak (unknown origin); parameters: species or system Homo sapiens
[18] = molecular target: T3, Serine/threonine-protein kinase B-raf

Structure (SMILES)	IC50 [1] [µM]	IC50 [2] [µM]	IC50 [3] [µM]	IC50 [4] [µM]	also measured
Clc1ccc(C(NCc2ccccc2)c2ccc(-c3ccncc3)cc2)cc1 (stereo unspecified)	16.3	12.5	18.5	1.25	
Clc1ccc(C(NC2CCCCC2)c2ccc(-c3cn[nH]c3)cc2)cc1 (stereo unspecified)	26.8	2.1	5.5	1.1	
O=S(=O)(NCCNC/C=C/c1ccc(Br)cc1)c1cccc2cnccc12	15.7	11.4	10.5		
OCCNC(c1ccc(Cl)cc1)c1ccc(-c2cn[nH]c2)cc1 (stereo unspecified)	27.6		34.7	0.65	
Clc1ccc(C(NCc2ccccc2)c2ccc(-c3ncnc4[nH]cnc34)cc2)cc1 (stereo unspecified)	16.2	12.1	12.5	0.74	
CC(C)CNC(c1ccc(Cl)cc1)c1ccc(-c2cccnc2)cc1 (stereo unspecified)					inhibition [16]: 10%
CN[C@@H]1C[C@H]2O[C@@](C)([C@@H]1OC)n1c3ccccc3c3c4c(c5c6ccccc6n2c5c31)C(=O)NC4 [STAUROSPORINE]					IC50 [17]: 0.026 µM; IC50 [18]: 0.015 µM
CC(C)(C)NC(c1ccc(Cl)cc1)c1ccc(-c2cccnc2)cc1 (stereo unspecified)					inhibition [16]: 19%
Clc1ccc(C(NC2CCCCC2)c2ccc(-c3cccnc3)cc2)cc1 (stereo unspecified)					inhibition [16]: 20%
CC(C)NC(c1ccc(Cl)cc1)c1ccc(-c2ccncc2)cc1 (stereo unspecified)	17.3	13.9	22.8	0.22	
Clc1ccc(C(Nc2ccccc2)c2ccc(-c3cn[nH]c3)cc2)cc1 (stereo unspecified)					inhibition [16]: 29%
Clc1ccc(C(Nc2ccccc2)c2ccc(-c3ccncc3)cc2)cc1 (stereo unspecified)					inhibition [16]: 26%

The remaining compounds from weak to strong by IC50 [1], led by results:

IC50 [1] [µM]	IC50 [2] [µM]	IC50 [3] [µM]	IC50 [4] [µM]	Structure (SMILES)	also measured
15.6	7.8	7.9	0.48	Clc1ccc(C(NC2CC2)c2ccc(-c3cn[nH]c3)cc2)cc1 (stereo unspecified)	
15.5	3.3	16.3	1.43	CC(C)CNC(c1ccc(Cl)cc1)c1ccc(-c2ccncc2)cc1 (stereo unspecified)	
14.4	3.9	16.1	0.17	CC(C)(C)NC(c1ccc(Cl)cc1)c1ccc(-c2ccncc2)cc1 (stereo unspecified)	
14.4	11	8.6	0.64	Clc1ccc(C(NC2CCCCC2)c2ccc(-c3ncnc4[nH]cnc34)cc2)cc1 (stereo unspecified)	
14.1	5.4	8.1	0.9	CC(C)CNC(c1ccc(Cl)cc1)c1ccc(-c2cn[nH]c2)cc1 (stereo unspecified)	
13.4	11.9	30.6	0.47	Clc1ccc(C(NC2CC2)c2ccc(-c3ncnc4[nH]cnc34)cc2)cc1 (stereo unspecified)	
12.4	3.2	15.6	1.26	Clc1ccc(C(NC2CCCCC2)c2ccc(-c3ccncc3)cc2)cc1 (stereo unspecified)	
11.6	10.7	12.2	0.37	CC(C)NC(c1ccc(Cl)cc1)c1ccc(-c2cn[nH]c2)cc1 (stereo unspecified)	
10.7		11.1	0.82	NCCNC(c1ccc(Cl)cc1)c1ccc(-c2cn[nH]c2)cc1 (stereo unspecified)	
8.9	5.3	8.1	0.038	CC(C)(C)NC(c1ccc(Cl)cc1)c1ccc(-c2cn[nH]c2)cc1 (stereo unspecified)	inhibition [5]: inactive; inhibition [6]: 19.5%; inhibition [7]: 0.98%; inhibition [8]: 7.2%; inhibition [9]: 1.8%; inhibition [10]: 12%; IC50 [11]: 0.88 µM; inhibition [12]: 28.3%; inhibition [13]: Active; inhibition [14]: Active; Activity [15]: 66.8%
8.5	13.2	17	0.16	CC(C)NC(c1ccc(Cl)cc1)c1ccc(-c2ncnc3nc[nH]c23)cc1 (stereo unspecified)	
8.3	5.3	11.9	1.32	Clc1ccc(C(NCc2ccccc2)c2ccc(-c3cn[nH]c3)cc2)cc1 (stereo unspecified)	
7.7	5.3	9.9	0.74	CC(C)CNC(c1ccc(Cl)cc1)c1ccc(-c2ncnc3nc[nH]c23)cc1 (stereo unspecified)	
